Test results from ChEMBL document CHEMBL1133771, “Synthesis and pharmacological evaluation of new pyrazolidine-3, 5-diones as AT(1) angiotensin II receptor antagonists” (J Med Chem, 2000).

Tests used:
[1] = (§1) In vitro antagonist activity, Inhibition of angiotensin II (50 nM) mediated increase in cytosolic [Ca2+] conc. in PLC-PRF-5 cells; format: functional, cell-based; conditions: Homo sapiens
Procedure, shortened: (§2)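 PLC-PRF-5 cells were preincubated with compound, then stimulated with 50 nM angiotensin II. The rise in intracellular cytosolic Ca2+ concentration was measured, and inhibition of that rise is given as IC50.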

[2] = molecular target: T1, Type-1 angiotensin II receptor (Homo sapiens, UniProt P30556); assay: Binding affinity against AT1 in human hepatoma cell line, PLC-PRF-5
T1 sequence (P30556 whole entry): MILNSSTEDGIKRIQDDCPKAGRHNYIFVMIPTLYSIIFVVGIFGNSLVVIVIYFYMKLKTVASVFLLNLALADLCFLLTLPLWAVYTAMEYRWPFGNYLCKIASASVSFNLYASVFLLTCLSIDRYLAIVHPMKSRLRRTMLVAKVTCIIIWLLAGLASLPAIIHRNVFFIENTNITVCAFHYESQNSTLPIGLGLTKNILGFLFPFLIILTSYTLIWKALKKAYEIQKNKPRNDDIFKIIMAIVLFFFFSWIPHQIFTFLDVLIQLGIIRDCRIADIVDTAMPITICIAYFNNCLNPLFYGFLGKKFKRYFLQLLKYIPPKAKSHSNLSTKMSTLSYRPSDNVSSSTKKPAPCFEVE
Procedure, shortened: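 Crude membranes from PLC-PRF human hepatoma cells were prepared by lysis in ice-cold Tris/HCl 50 mM, MgCl2 2 mM, pH 7.4, then spun at 30000g. 100 µg protein was incubated 1 h at 25 °C with 3 nM [3H]AII. Nonspecific binding was taken with 1 µM losartan. Compounds were tested at 10-10–10-5 M, with filtration and scintillation counting.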

Angiotensin II receptor = molecular target: T2, Angiotensin II receptor (Homo sapiens, UniProt P30556+P50052); assay: as §1; format: functional, cell-based; procedure, shortened: as §2
T2 sequence (P30556 whole entry): T1 sequence (P30556 whole entry)
T2 sequence (P50052 whole entry): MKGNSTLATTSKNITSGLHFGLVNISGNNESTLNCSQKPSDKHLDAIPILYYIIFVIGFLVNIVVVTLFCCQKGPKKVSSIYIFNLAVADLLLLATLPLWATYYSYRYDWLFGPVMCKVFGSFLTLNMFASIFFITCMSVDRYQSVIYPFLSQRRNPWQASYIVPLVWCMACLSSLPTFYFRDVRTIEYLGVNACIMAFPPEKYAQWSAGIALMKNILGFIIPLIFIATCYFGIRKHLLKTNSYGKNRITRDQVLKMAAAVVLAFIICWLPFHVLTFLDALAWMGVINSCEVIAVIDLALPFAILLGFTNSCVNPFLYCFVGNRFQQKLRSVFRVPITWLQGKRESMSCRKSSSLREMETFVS

| IC50 [1] | Ki [2] | IC50 (Angiotensin II receptor) | SMILES |
| --- | --- | --- | --- |
| – | > 10000 nM | – | CCCCN1C(=O)C2(CCCC2)C(=O)N1Cc1ccc(-c2ccccc2C#N)cc1 |
| – | > 10000 nM | – | CCCCN1C(=O)C2(CCCC2)C(=O)N1Cc1ccc(-c2ccccc2S(=O)(=O)NC(C)(C)C)cc1 |
| – | 398 nM | – | CCCCN1C(=O)C2(CCCC2)C(=O)N1Cc1ccc(NC(=O)c2ccccc2C(=O)O)cc1 |
| – | 2000 nM | – | CCCCN1C(=O)C2(CCCC2)C(=O)N1Cc1ccc(C(=O)Nc2ccccc2C(=O)O)cc1 |
| – | > 10000 nM | – | CCCCN1C(=O)C2(CCCC2)C(=O)N1Cc1ccc(-c2ccccc2S(N)(=O)=O)cc1 |
| – | 25 nM | 28 nM | CCCCCN1C(=O)C2(CCCC2)C(=O)N1Cc1ccc(-c2ccccc2S(=O)(=O)NC(=O)c2ccccc2)cc1 |
| – | > 10000 nM | – | CCCCN1C(=O)C2(CCCC2)C(=O)N1Cc1ccc(-c2ccccc2)cc1 |
| – | 3160 nM | – | CCCCN1C(=O)C2(CCCC2)C(=O)N1Cc1ccc(-c2ccccc2C(=O)O)cc1 |
| – | > 10000 nM | – | CCCCN1C(=O)C2(CCCC2)C(=O)N1Cc1ccc(C(=O)Nc2cccc(C(=O)O)c2)cc1 |
| – | 10 nM | 12 nM | CCCCN1C(=O)C2(CCCC2)C(=O)N1Cc1ccc(-c2ccccc2S(=O)(=O)NC(=O)c2ccccc2)cc1 |

More lines, now with the values behind:

| SMILES | IC50 [1] | Ki [2] | IC50 (Angiotensin II receptor) |
| --- | --- | --- | --- |
| CCCCN1C(=O)C(C)(CCCC)C(=O)N1Cc1ccc(-c2ccccc2S(=O)(=O)NC(=O)c2ccccc2)cc1 (configuration not stated) | 33 nM | 32 nM | – |
| CCCCN1C(=O)C2(CCCC2)C(=O)N1Cc1ccc(-c2ccccc2-c2nn[nH]n2)cc1 | – | 25 nM | 22 nM |
| CCCCN1C(=O)C2(CCCC2)C(=O)N1Cc1ccc(-c2ccccc2S(=O)(=O)NC(=O)NC2CCCCC2)cc1 | – | 32 nM | 38 nM |
| O=C1N(Cc2ccccc2)N(Cc2ccc(-c3ccccc3-c3nn[nH]n3)cc2)C(=O)C12CCCC2 | – | 402 nM | – |
| CCCCN1C(=O)C(C)(C)C(=O)N1Cc1ccc(-c2ccccc2S(=O)(=O)NC(=O)c2ccccc2)cc1 | – | 42 nM | 26 nM |
| O=C1N(Cc2ccc(-c3ccccc3-c3nn[nH]n3)cc2)N(c2ccccc2)C(=O)C12CCCC2 | – | – | 89 nM |
| CCCCC(=O)NS(=O)(=O)c1ccccc1-c1ccc(CN2C(=O)C3(CCCC3)C(=O)N2CCCC)cc1 | – | 13 nM | 15 nM |
| Cc1ccc(N2C(=O)C3(CCCC3)C(=O)N2Cc2ccc(-c3ccccc3-c3nn[nH]n3)cc2)cc1 | – | 381 nM | – |
| CCCN1C(=O)C2(CCCC2)C(=O)N1Cc1ccc(-c2ccccc2S(=O)(=O)NC(=O)c2ccccc2)cc1 | – | 40 nM | 52 nM |
